Molecules are shown by their SMILES.

The first experiment deals with Histone deacetylase 4 (Homo sapiens, UniProt P56524). Briefly: Inhibition of human HDAC4 using fluorogenic tetrapeptide RHKKAc as substrate.
Chain of Histone deacetylase 4 (P56524 whole entry): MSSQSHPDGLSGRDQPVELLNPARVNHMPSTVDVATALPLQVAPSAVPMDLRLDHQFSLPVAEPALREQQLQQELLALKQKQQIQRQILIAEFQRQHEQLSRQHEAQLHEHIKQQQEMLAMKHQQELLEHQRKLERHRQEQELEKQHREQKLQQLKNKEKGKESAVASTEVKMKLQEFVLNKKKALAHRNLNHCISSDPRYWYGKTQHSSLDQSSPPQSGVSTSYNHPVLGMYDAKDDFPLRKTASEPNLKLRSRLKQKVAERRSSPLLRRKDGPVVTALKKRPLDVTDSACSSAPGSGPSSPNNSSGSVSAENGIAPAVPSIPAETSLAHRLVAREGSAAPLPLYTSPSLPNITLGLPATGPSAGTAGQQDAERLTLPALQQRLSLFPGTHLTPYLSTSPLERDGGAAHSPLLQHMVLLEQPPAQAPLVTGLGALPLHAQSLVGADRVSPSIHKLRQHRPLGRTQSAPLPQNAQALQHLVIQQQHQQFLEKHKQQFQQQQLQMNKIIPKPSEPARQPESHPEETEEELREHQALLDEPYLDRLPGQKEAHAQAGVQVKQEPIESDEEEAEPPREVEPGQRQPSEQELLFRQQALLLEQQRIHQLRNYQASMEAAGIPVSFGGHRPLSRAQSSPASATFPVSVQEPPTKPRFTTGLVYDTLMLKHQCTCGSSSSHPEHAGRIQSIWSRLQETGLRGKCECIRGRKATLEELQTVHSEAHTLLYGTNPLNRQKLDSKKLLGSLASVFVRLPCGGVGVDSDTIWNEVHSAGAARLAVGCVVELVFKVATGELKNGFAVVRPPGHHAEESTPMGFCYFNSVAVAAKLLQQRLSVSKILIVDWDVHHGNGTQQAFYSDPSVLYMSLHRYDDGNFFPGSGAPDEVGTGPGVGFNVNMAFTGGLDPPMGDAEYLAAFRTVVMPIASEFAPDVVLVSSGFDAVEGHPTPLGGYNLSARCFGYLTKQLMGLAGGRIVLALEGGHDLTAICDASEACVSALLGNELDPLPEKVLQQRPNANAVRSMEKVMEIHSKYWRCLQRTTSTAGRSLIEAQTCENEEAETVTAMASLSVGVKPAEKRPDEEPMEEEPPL
Settings: not given
The term IC50 denotes the concentration that inhibits the measured activity by half. Read a high IC50 as a need for much substance. Compound `O=C(/C=C/c1ccc(-c2ccc(O)cc2)cc1)NO` registered a half-inhibitory concentration (IC50) of 17.1 µM.

Consider `COc1ccc(-c2ccc(/C=C/C(=O)NO)cc2)cc1`, for which the IC50 came to 99.4 µM. This IC50 lies about 5.8-fold higher than the previous one.

Tested on in another experiment: not listed separately
Description: Cell cycle arrest in human IGROV1 cells assessed as accumulation at G2/M phase at IC80 after 24 hrs by propidium iodide staining-based flow cytometry (reference value: 13.21%). In kind it is functional. The note with it: IGROV-1. An outline of the steps:
(§1)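 Cell-cycle distribution in IGROV-1 cells read by flow cytometry of propidium iodide–stained cells.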
On the technique in general: In flow cytometry, cells or beads pass a laser one at a time.
Take `COc1ccc(-c2ccc(/C=C/C(=O)NO)cc2)cc1`: the Activity worked out at 2.11%.

In a further experiment the target is Histone deacetylase 1 (Homo sapiens, UniProt Q13547). Briefly: Inhibition of human HDAC1 using fluorogenic tetrapeptide RHKKAc as substrate.
Chain of Histone deacetylase 1 (Q13547 whole entry): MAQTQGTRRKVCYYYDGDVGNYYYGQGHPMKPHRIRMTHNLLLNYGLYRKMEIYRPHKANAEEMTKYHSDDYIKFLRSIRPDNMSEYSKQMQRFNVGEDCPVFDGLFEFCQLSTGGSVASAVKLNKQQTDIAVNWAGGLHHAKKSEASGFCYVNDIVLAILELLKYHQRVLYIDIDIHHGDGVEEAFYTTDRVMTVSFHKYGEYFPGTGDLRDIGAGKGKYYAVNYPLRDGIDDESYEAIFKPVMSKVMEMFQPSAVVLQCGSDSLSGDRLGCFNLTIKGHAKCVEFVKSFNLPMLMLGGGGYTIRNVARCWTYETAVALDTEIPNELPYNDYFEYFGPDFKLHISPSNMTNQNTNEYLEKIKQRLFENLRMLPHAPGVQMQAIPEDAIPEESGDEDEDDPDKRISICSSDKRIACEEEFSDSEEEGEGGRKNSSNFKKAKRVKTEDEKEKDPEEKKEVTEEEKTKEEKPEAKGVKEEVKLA
Settings: not given
Take `O=C(/C=C/c1ccc(-c2ccc(O)cc2)cc1)NO`: it took 5.51 µM to reach half-maximal inhibition (IC50). This lies in the single-digit micromolar range.

The compound `COc1ccc(-c2ccc(/C=C/C(=O)NO)cc2)cc1` had an IC50 of 8.55 µM.

For another experiment, the system named is IGROV-1. Description: Cell cycle arrest in human IGROV1 cells assessed as accumulation at G1 phase at IC80 after 24 hrs by propidium iodide staining-based flow cytometry (reference value: 49.98%).
Settings: not given
Format: functional. An outline of the steps:
as §1
Turning to `COc1ccc(-c2ccc(/C=C/C(=O)NO)cc2)cc1`, the Activity turned out to be 42.05%.

Another experiment concerns the target T1, Polyamine deacetylase HDAC10 (Homo sapiens, UniProt Q969S8).
T1 sequence (Q969S8 whole entry): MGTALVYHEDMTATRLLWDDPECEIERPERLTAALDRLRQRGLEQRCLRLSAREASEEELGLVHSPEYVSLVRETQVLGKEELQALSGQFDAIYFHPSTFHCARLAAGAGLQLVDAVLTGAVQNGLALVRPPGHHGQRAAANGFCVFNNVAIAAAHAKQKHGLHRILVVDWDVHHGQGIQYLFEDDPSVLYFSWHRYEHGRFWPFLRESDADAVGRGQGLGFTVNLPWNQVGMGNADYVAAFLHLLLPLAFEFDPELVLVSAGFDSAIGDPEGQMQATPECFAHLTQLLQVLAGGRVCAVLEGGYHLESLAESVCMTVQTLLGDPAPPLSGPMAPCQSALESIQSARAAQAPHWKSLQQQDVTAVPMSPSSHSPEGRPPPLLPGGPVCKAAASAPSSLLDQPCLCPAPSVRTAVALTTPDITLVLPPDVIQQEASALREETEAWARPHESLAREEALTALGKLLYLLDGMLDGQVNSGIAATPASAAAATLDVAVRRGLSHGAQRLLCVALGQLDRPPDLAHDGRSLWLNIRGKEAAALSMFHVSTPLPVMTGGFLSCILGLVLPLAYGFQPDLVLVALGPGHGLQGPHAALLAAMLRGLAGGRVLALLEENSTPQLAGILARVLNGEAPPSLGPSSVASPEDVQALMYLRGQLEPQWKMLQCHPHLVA
Description: Inhibition of human HDAC10 using fluorogenic tetrapeptide RHKKAc as substrate.
Settings: not given
Consider `O=C(/C=C/c1ccc(-c2ccc(O)cc2)cc1)NO`, for which inhibition was half-maximal at 11 µM (IC50).

Regarding `COc1ccc(-c2ccc(/C=C/C(=O)NO)cc2)cc1`, the IC50 was 91 µM.

Another experiment has as its target T2, Protein deacetylase HDAC6 (Homo sapiens, UniProt Q9UBN7).
T2 sequence (Q9UBN7 whole entry): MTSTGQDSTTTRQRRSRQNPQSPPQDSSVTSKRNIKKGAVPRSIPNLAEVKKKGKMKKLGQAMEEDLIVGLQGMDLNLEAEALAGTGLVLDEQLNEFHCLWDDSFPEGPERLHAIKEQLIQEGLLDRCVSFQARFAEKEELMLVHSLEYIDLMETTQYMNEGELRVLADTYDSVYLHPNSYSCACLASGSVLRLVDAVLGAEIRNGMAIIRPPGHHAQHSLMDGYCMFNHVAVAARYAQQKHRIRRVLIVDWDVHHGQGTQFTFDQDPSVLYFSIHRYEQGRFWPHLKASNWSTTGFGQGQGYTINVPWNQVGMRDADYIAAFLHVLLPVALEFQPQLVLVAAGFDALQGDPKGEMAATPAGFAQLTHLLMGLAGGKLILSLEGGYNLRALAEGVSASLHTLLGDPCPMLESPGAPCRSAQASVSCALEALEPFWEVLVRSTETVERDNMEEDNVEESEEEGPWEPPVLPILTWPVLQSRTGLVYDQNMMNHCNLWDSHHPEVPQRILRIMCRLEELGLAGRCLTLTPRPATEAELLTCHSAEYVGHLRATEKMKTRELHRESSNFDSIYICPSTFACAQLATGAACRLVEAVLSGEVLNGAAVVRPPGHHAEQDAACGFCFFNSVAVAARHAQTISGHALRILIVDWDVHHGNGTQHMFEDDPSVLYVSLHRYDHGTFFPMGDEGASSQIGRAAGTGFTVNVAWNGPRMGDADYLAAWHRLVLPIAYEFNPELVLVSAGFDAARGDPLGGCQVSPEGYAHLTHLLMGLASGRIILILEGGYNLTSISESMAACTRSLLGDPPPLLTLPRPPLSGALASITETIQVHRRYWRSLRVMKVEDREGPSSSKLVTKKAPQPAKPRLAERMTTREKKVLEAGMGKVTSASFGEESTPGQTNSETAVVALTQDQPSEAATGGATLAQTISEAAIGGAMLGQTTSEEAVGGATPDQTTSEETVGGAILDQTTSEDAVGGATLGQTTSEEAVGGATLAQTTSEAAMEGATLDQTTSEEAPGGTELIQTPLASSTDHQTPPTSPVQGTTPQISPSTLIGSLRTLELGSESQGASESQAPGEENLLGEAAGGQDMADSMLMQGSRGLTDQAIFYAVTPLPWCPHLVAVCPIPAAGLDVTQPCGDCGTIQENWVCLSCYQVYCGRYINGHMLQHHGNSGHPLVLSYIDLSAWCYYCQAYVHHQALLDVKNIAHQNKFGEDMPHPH
Briefly: Inhibition of human HDAC6 using fluorogenic tetrapeptide RHKKAc as substrate.
Settings: not given
`O=C(/C=C/c1ccc(-c2ccc(O)cc2)cc1)NO`: the IC50 was 0.0418 µM.

Turning to `COc1ccc(-c2ccc(/C=C/C(=O)NO)cc2)cc1`, the half-maximal inhibitory concentration (IC50) is 0.0368 µM.

The target of the next experiment is T3, Histone deacetylase 8 (Homo sapiens, UniProt Q9BY41).
T3 sequence (Q9BY41 whole entry): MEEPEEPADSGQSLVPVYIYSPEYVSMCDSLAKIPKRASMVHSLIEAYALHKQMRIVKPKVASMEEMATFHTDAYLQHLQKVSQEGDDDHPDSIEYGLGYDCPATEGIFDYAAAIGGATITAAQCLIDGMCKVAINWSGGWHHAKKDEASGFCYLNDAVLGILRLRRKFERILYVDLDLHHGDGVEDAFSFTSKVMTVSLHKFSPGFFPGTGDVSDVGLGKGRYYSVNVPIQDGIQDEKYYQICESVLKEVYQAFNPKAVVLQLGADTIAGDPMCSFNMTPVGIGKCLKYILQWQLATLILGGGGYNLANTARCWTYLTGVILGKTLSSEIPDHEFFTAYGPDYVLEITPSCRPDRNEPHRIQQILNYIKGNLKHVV
Description: Inhibition of human HDAC8 using fluorogenic tetrapeptide RHKKAc as substrate.
Settings: not given
For the compound `O=C(/C=C/c1ccc(-c2ccc(O)cc2)cc1)NO`, 0.162 µM corresponded to half-maximal inhibition (IC50). That is a sub-micromolar value.

In turn, `COc1ccc(-c2ccc(/C=C/C(=O)NO)cc2)cc1` displayed an IC50 of 0.0698 µM.

The target of another experiment is Histone deacetylase 5 (Homo sapiens, UniProt Q9UQL6). Description: Inhibition of human HDAC5 using fluorogenic tetrapeptide RHKKAc as substrate.
Chain of Histone deacetylase 5 (Q9UQL6 whole entry): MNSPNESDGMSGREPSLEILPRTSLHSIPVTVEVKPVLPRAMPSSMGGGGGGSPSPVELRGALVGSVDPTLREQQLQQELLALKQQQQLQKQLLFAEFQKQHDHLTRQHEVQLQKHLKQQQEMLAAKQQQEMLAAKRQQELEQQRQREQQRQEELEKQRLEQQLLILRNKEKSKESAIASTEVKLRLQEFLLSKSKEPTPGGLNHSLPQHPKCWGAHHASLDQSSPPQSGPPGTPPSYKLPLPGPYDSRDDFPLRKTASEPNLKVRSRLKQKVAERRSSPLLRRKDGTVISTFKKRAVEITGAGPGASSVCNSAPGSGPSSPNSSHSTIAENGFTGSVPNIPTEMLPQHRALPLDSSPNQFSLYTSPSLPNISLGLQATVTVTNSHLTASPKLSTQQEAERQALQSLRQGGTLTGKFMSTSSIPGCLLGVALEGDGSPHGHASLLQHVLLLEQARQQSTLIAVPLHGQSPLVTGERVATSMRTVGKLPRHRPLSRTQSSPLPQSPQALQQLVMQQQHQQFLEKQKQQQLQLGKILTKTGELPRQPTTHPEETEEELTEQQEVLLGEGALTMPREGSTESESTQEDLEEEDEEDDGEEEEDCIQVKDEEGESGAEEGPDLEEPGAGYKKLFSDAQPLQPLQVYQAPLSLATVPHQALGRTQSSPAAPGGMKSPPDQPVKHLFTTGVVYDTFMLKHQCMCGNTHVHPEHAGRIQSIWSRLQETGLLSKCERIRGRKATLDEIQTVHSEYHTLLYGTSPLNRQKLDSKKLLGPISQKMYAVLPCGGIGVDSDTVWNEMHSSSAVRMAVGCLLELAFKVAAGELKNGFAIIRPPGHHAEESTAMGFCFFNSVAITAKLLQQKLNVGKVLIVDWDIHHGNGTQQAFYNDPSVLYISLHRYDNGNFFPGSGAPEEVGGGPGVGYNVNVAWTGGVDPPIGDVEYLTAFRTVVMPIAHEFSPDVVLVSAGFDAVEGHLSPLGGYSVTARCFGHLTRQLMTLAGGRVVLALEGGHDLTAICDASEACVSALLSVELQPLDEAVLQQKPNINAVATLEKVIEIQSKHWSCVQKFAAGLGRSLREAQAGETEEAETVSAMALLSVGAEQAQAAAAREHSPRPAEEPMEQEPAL
Settings: not given
Take `O=C(/C=C/c1ccc(-c2ccc(O)cc2)cc1)NO`: inhibition was half-maximal at 11.2 µM (IC50).

Regarding `COc1ccc(-c2ccc(/C=C/C(=O)NO)cc2)cc1`, half-maximal inhibition (IC50) required 29.6 µM.

For a further experiment, the target named is Histone deacetylase 9 (Homo sapiens, UniProt Q9UKV0). Briefly: Inhibition of human HDAC9 using fluorogenic tetrapeptide RHKKAc as substrate.
Chain of Histone deacetylase 9 (Q9UKV0 whole entry): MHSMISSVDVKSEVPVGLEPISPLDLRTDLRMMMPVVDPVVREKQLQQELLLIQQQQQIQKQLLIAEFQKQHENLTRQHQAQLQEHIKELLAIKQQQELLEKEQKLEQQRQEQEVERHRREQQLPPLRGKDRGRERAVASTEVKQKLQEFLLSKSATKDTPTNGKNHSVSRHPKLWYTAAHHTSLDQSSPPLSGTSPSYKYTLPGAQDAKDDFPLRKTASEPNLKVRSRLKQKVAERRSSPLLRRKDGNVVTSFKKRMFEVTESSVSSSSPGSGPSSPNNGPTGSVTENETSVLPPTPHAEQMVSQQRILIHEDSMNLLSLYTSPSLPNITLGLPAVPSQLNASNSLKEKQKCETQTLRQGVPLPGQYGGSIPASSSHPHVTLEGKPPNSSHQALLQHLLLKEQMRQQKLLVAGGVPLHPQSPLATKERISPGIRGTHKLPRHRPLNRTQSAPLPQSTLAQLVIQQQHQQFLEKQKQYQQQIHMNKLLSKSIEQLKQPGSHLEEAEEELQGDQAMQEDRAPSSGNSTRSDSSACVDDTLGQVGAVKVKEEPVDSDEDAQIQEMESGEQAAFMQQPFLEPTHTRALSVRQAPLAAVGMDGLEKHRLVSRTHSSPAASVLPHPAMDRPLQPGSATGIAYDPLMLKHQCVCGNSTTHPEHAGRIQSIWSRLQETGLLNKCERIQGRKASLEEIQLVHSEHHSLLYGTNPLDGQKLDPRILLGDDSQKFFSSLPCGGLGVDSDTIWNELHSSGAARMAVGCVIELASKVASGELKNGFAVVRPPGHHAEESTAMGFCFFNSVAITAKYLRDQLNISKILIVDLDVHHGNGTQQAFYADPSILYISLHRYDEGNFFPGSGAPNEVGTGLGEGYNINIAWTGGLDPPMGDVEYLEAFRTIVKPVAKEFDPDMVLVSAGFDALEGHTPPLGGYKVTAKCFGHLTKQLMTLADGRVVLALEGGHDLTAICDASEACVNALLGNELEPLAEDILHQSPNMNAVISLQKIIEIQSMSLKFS
Settings: not given
As for `O=C(/C=C/c1ccc(-c2ccc(O)cc2)cc1)NO`, half-maximal inhibition (IC50) required 8.92 µM.

`COc1ccc(-c2ccc(/C=C/C(=O)NO)cc2)cc1` returned an IC50 of 39.3 µM.

The subject of another experiment is IGROV-1. Briefly: Induction of apoptosis in human IGROV1 cells at IC80 after 72 hrs by TUNEL and flow cytometry analysis (reference value: 4%). Format: functional.
Settings: not given
Regarding `COc1ccc(-c2ccc(/C=C/C(=O)NO)cc2)cc1`, the Activity was determined as 90%.

Another experiment deals with Histone deacetylase 3 (Homo sapiens, UniProt O15379).
Chain of Histone deacetylase 3 (O15379 whole entry): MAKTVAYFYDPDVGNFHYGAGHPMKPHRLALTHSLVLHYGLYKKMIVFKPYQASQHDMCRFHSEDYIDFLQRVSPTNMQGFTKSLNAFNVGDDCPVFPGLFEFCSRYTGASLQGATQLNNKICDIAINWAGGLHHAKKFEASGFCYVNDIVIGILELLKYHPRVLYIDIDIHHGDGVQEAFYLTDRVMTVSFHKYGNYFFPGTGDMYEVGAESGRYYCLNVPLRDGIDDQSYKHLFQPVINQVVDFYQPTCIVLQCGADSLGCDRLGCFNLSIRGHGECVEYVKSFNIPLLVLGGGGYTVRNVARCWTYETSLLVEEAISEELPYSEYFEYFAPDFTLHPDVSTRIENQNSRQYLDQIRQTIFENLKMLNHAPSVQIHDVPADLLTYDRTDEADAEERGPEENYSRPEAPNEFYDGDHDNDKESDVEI
Settings: not given
As to `O=C(/C=C/c1ccc(-c2ccc(O)cc2)cc1)NO`, the 50% inhibitory concentration (IC50) came out at 4.57 µM. That is a single-digit micromolar value.

As for `COc1ccc(-c2ccc(/C=C/C(=O)NO)cc2)cc1`, the IC50 amounted to 84.5 µM. This IC50 is about 18-fold higher than that of the compound before.

For another experiment, the system named is IGROV-1. Briefly: Cell cycle arrest in human IGROV1 cells assessed as accumulation at S phase at IC80 after 24 hrs by propidium iodide staining-based flow cytometry (reference value: 36.81%). Format: functional.
Settings: not given
An outline of the steps: as §1
`COc1ccc(-c2ccc(/C=C/C(=O)NO)cc2)cc1`: the Activity was 55.84%.

Another experiment deals with T4, Histone deacetylase 11 (Homo sapiens, UniProt Q96DB2).
T4 sequence (Q96DB2 whole entry): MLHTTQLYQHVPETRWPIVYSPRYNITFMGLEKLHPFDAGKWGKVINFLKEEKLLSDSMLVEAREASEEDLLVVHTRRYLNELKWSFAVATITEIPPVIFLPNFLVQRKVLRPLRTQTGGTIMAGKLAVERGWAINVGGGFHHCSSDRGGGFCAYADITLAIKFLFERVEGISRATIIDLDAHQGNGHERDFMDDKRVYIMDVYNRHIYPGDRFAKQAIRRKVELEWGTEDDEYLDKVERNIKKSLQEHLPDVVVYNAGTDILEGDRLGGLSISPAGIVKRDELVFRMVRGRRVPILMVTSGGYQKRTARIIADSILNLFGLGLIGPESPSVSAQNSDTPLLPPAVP
Briefly: Inhibition of human HDAC11 using fluorogenic tetrapeptide RHKKAc as substrate.
Settings: not given
With `O=C(/C=C/c1ccc(-c2ccc(O)cc2)cc1)NO`, it took 5.01 µM to reach half-maximal inhibition (IC50).

Compound `COc1ccc(-c2ccc(/C=C/C(=O)NO)cc2)cc1` had a 50% inhibitory concentration (IC50) of 73 µM.

Values taken from ChEMBL document CHEMBL3232764, “Influence of the adamantyl moiety on the activity of biphenylacrylohydroxamic acid-based HDAC inhibitors” (Eur J Med Chem, 2014).
